Activity and IC50 data for four compounds are collected here from ChEMBL document CHEMBL1143381 (J Med Chem, 2009).

Activity calls are given as the source filed them. The rule behind the calls is not given here.

Assay [1] concerns K562. The experiment in a line: Reversal of P-glycoprotein-mediated multidrug resistance in human anthracycline-resistant K562 cells assessed as drug level causing 50% increase in nuclear concentration of pirarubicin by spectrofluorimetry. It counts as cell-based. The method in brief: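 K562/DOX cells were grown in RPMI 1640 with 10% FCS at 37 °C, 5% CO2, and kept resistant by a monthly 3-day exposure to 400 nM doxorubicin. Cultures were started at 5 × 10^5 cells/mL and used 24 h later. Pirarubicin uptake was followed as fluorescence decrease at 590 nm (ex 480 nm) in 2 mL buffer at 37 °C.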

Assay [2] deals with K562. The assay is described as follows: Cytotoxicity against human doxorubicin-sensitive K562 cells after 72 hrs by MTT assay. In kind it is functional, cell-based. The note with it: K562, 72 h. The method in brief: (§1)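 MTT assay: cells seeded at 3000/well with doxorubicin (0.001–0.1 µM in K562; 0.1–10 µM in K562/DOX), alone or with modulator, for 72 h at 37 °C. Doxorubicin IC50 is the 50% drop in MTT conversion versus untreated cells, read from plots. RF is the IC50 without modulator divided by the IC50 with modulator. Values are mean ± SE of ≥3 runs, or mean of two runs, in quadruplicate cultures.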

The test system of assay [3] is K562. The assay is described as follows: Cytotoxicity against human doxorubicin-resistant K562 cells expressing Pgp after 72 hrs by MTT assay. In kind it is functional, cell-based. The following applies: K562, 72 h. The method in brief: as §1
Background: Formazan colour is commonly taken as a measure of viable cells.

For assay [4], the system named is K562. The experiment in a line: Potentiation of doxorubicin-induced growth inhibition in human doxorubicin-resistant K562 cells expressing Pgp at 1 uM after 72 hrs by MTT assay. It counts as functional, cell-based. The method in brief:
as §1

Assay [5] deals with K562. The experiment in a line: Cytotoxicity against human doxorubicin-resistant K562 cells expressing Pgp assessed as cell viability by trypan blue exclusion assay. It counts as functional.
For assay [6], the system named is K562. The experiment in a line: Potentiation of doxorubicin-induced growth inhibition in human doxorubicin-resistant K562 cells expressing Pgp at 3 uM after 72 hrs by MTT assay. In kind it is functional, cell-based. The method in brief: as §1

For `COc1cc(C(=O)OCCCN(C)CCCOC(=O)c2c3ccccc3cc3ccccc23)cc(OC)c1OC`, the Activity in assay [1] was 0.6 µM.

As for `COc1cccc2c1C(=O)c1c(O)c3c(c(O)c1C2=O)C[C@@](O)(C(=O)CO)C[C@@H]3O[C@H]1C[C@H](N)[C@H](O)[C@H](C)O1` [DOXORUBICIN], the IC50 (as a rule, the point on the concentration scale where inhibition reaches its midpoint) is 32 nM in assay [2] and 2840 nM in assay [3].

For the compound `COc1ccc(C(C#N)(CCCNCc2c3ccccc3cc3ccccc23)C(C)C)cc1OC` (configuration not stated), the Activity in assay [1] stood at 0.05 µM.

For `COc1ccc(CCN(C)CCCC(C#N)(c2ccc(OC)c(OC)c2)C(C)C)cc1OC` (configuration not stated), the outcome in assay [4] and in assay [6] was Active. Besides, in assay [5], the Activity is more than 95%.
